From ChEMBL document CHEMBL4422684, “Identification of novel lysine demethylase 5-selective inhibitors by inhibitor-based fragment merging strategy” (Bioorg Med Chem, 2019)

Tests used:
[1] = target: T1, Lysine-specific demethylase 4A (Homo sapiens) (UniProt O75164); assay: Inhibition of human N-terminal His-tagged KDM4A (1 to 350 residues) expressed in Escherichia coli at 25 uM using H3(21-44)-K36(Me3)-GK(Biotin)/2-OG as substrate measured after 1 hr by Alphalisa assay relative to control
T1 sequence (whole entry): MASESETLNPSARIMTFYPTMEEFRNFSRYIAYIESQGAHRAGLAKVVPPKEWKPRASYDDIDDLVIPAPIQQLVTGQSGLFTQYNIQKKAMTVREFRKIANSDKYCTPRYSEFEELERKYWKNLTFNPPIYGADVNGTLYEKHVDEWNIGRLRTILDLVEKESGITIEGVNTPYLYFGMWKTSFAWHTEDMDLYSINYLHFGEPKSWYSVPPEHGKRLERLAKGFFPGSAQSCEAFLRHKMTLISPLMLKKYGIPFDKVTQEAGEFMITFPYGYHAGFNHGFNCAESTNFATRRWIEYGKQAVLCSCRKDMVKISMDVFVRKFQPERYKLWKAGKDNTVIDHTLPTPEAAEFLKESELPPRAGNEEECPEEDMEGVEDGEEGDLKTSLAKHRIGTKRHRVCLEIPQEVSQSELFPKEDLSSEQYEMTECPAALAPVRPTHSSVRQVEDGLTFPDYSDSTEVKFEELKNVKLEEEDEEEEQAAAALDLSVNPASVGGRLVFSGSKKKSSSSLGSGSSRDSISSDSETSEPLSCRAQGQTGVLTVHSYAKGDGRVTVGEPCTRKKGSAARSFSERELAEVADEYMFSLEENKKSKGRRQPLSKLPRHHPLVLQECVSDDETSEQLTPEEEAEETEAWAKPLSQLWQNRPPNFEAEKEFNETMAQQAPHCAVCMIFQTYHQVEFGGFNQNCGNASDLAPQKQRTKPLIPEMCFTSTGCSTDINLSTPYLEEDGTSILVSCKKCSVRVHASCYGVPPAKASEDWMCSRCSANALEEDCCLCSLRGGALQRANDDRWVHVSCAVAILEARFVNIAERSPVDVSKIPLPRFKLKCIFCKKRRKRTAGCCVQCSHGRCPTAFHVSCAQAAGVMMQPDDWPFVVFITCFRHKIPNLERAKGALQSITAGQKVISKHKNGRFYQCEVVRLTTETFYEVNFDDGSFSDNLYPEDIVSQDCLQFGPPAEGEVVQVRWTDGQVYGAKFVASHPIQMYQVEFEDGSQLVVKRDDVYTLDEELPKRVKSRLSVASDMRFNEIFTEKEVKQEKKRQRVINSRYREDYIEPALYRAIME
Procedure, shortened: (§1)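 AlphaLISA demethylase assay in 50 mM HEPES pH 7.5, 0.1% BSA, 0.01% Tween 20 with DMSO. Enzyme and inhibitor combined, then peptide plus 2-OG (50 µM), Fe(II) (5 µM) and ascorbate (100 µM) in the added mix; 1 h at room temperature with shaking.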

[2] = target: T2, Histone lysine demethylase PHF8 (Homo sapiens, UniProt Q9UPP1); assay: Inhibition of human N-terminal FLAG-tagged KDM7B (2 to 525 residues) expressed in baculovirus infected Sf9 insect cells at 25 uM using H3(1-21)K9(Me2)-GGK(Biotin)/2-OG as substrate measured after 1 hr by Alphalisa assay relative to control; procedure, shortened: as §1
[3] = target: Lysine-specific demethylase 5A (Homo sapiens, UniProt P29375); assay: Inhibition of human C-terminal FLAG-tagged KDM5A (1 to 1090 residues) expressed in baculovirus infected Sf9 insect cells at 25 uM using H3(1-21)K4(Me3)-GGK(Biotin)/2-OG as substrate measured after 1 hr by Alphalisa assay relative to control; procedure, shortened: as §1
[4] = target: T2, Histone lysine demethylase PHF8; assay: Inhibition of human N-terminal FLAG-tagged KDM7B (2 to 525 residues) expressed in baculovirus infected Sf9 insect cells using H3(1-21)K9(Me2)-GGK(Biotin)/2-OG as substrate measured after 1 hr by Alphalisa assay; procedure, shortened: as §1
[5] = target: Lysine-specific demethylase 6B (Homo sapiens, UniProt O15054); assay: Inhibition of human C-terminal FLAG-tagged KDM6B (1043 to end residues) expressed in baculovirus infected Sf9 insect cells at 25 uM using H3(21-44)-K27(Me3)-GK(Biotin)/2-OG as substrate measured after 1 hr by Alphalisa assay relative to control; procedure, shortened: as §1
Chain of Lysine-specific demethylase 6B (O15054 whole entry): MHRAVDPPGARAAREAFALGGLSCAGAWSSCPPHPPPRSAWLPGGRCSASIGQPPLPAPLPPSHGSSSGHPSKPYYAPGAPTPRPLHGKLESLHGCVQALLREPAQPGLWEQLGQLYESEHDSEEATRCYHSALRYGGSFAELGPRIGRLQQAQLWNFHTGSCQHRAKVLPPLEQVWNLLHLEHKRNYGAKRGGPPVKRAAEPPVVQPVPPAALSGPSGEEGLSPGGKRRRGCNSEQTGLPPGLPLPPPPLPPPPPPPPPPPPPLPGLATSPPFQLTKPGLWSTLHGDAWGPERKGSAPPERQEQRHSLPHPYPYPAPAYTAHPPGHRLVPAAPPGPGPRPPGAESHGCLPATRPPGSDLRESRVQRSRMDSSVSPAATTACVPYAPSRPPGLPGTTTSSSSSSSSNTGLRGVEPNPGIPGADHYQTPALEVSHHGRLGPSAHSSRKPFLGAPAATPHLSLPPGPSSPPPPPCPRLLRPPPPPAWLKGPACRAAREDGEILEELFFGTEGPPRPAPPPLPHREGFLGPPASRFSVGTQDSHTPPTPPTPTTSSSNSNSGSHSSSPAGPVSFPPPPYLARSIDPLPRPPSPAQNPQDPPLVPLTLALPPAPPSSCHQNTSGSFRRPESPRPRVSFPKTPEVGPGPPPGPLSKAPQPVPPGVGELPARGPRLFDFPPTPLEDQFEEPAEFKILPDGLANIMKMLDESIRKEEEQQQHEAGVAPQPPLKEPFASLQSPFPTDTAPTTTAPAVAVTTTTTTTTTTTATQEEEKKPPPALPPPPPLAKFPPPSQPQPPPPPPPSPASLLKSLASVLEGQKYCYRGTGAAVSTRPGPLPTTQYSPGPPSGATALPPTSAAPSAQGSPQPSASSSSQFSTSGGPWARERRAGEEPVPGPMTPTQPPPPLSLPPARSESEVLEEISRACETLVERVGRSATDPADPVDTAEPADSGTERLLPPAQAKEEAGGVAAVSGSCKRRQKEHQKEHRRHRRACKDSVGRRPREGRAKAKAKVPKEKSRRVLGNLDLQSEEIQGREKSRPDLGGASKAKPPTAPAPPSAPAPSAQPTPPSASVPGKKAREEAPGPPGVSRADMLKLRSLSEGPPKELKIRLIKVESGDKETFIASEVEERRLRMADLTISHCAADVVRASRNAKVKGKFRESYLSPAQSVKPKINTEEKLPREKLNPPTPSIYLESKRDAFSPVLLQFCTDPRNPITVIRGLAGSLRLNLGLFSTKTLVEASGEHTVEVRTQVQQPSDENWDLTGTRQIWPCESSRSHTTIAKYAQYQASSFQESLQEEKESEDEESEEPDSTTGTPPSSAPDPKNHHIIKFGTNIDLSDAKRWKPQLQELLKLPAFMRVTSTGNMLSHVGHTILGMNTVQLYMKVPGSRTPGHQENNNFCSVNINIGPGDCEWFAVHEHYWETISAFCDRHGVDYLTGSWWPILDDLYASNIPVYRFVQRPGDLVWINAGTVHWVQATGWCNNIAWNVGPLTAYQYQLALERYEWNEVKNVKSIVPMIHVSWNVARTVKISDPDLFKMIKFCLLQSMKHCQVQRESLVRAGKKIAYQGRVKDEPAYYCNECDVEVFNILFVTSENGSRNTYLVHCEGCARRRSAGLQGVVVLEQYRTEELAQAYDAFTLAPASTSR

T2 sequence (Q9UPP1 whole entry, the tested form may be a part): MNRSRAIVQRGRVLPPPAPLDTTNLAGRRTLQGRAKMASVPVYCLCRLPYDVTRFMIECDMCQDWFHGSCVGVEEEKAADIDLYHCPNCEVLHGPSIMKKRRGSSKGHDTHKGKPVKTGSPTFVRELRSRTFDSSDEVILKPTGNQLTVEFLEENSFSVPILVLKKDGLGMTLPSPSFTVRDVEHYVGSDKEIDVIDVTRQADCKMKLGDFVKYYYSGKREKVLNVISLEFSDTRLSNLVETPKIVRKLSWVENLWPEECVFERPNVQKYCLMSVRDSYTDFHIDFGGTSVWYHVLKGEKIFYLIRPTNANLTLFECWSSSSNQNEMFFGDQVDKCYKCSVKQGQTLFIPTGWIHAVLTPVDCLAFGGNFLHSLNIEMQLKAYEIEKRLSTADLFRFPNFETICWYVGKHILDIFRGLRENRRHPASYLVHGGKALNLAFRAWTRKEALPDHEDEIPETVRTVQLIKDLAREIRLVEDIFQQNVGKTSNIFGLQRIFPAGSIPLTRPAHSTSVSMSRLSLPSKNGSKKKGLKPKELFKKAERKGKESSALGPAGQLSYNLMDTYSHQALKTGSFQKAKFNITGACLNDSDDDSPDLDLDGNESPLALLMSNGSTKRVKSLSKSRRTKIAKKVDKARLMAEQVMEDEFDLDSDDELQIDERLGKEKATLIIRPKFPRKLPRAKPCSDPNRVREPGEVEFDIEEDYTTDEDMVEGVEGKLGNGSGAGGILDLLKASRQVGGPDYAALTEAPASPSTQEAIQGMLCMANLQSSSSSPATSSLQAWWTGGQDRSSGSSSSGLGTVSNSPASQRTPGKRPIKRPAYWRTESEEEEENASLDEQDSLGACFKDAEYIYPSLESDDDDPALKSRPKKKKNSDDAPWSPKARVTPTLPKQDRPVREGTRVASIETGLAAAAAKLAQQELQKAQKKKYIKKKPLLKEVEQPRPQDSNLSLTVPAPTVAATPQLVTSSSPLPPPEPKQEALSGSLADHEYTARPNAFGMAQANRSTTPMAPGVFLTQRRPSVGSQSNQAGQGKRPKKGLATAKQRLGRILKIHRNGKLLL
Chain of Lysine-specific demethylase 5A (P29375 whole entry, the tested form may be a part): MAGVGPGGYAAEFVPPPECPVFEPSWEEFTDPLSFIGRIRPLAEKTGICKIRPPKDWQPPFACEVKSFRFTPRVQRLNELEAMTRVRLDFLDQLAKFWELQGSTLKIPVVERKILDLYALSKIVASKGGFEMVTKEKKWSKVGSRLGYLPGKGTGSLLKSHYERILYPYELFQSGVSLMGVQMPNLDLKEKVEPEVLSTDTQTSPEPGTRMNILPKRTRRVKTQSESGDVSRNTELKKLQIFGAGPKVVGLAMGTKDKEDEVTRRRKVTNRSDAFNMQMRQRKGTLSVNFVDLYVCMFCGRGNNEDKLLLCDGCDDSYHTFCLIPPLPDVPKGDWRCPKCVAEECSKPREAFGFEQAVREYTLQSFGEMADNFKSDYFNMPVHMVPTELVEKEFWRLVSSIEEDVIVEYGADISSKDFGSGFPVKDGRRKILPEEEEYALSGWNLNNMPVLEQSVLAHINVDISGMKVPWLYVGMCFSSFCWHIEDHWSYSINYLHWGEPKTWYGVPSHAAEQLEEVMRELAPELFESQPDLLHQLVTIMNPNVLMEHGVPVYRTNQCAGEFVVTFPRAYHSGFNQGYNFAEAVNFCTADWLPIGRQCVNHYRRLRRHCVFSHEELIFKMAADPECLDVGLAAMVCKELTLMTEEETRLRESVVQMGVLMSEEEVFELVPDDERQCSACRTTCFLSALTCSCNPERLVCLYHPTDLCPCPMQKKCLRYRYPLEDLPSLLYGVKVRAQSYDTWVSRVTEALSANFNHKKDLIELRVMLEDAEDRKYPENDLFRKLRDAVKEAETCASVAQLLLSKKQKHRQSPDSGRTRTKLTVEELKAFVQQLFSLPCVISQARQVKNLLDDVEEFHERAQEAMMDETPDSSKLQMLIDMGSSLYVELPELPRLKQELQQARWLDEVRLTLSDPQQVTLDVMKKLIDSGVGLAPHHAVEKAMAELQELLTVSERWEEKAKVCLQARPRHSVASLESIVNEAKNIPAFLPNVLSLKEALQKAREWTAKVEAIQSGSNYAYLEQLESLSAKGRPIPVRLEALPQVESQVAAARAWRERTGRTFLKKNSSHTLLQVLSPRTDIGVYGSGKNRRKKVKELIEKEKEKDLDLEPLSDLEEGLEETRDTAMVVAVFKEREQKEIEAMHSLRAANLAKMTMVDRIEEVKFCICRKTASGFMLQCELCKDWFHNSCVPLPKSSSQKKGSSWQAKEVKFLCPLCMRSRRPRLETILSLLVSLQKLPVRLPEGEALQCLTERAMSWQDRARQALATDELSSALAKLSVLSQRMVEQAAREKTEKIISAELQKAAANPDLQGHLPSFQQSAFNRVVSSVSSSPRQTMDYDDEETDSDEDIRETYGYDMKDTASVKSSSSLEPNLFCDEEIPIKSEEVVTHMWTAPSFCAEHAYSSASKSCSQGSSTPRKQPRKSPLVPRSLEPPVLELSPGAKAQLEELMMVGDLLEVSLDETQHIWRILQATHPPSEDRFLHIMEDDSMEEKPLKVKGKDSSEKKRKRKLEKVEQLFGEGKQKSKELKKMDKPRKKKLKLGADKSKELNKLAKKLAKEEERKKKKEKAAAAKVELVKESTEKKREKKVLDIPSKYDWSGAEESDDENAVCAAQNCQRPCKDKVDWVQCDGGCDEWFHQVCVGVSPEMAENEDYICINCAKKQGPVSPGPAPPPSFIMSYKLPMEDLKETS

| Compound | inhibition [1] | inhibition [2] | inhibition [3] | IC50 [4] | inhibition [5] |
| --- | --- | --- | --- | --- | --- |
| CCCCCCN(C)CCc1ccc(-c2[nH]c3c(C#N)cnn3c(=O)c2C(C)C)cc1 | 32.4% | 11.8% |  |  |  |
| CCCCCN(C)CCCCC(=O)N(O)CCC(=O)O |  |  | 89.9% |  |  |
| CCCCCCN(C)Cc1ccc(-c2[nH]c3c(C#N)cnn3c(=O)c2C(C)C)cc1 |  | 12.1% |  | > 50 µM |  |
| CC(C)c1c(-c2ccccc2)[nH]c2c(C#N)cnn2c1=O | 35.9% |  | 100% |  | 69.1% |
